Laboratory results as given in ChEMBL document CHEMBL4325901, “Novel multitarget-directed ligands targeting acetylcholinesterase and σ1 receptors as lead compounds for treatment of Alzheimer's disease: Synthesis, evaluation, and structural characterization of their complexes with acetylcholinesterase” (Eur J Med Chem, 2019).
pIC50, pKi: −log10 of the molar value. Activity calls are given as the source filed them. The calls are words filed in the database; no cut-off is given here.

Experiments:
[1] = molecular target: T1, 5-hydroxytryptamine receptor 4 (Homo sapiens, UniProt Q13639); assay: Displacement of [3H]-GR113808 from recombinant human 5-HT4BR expressed in membranes at 1 uM after 60 mins relative to control
Outline: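 Crude membranes from a stable recombinant cell line expressing 5-HT4B were incubated in duplicate at 25 °C for 60 min with compound at 10^-6 or 10^-8 M and 0.2 nM [3H]-GR113808 in 25 mM Tris, pH 7.4. They were filtered through polyethylenimine-presoaked GF/C filters and washed three times with ice-cold Tris. Nonspecific binding was defined with serotonin.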

[2] = molecular target: T1, 5-hydroxytryptamine receptor 4; assay: Displacement of [3H]-GR113808 from recombinant human 5-HT4BR expressed in membranes after 60 mins
Acetylcholinesterase [3] = molecular target: T2, Acetylcholinesterase (Homo sapiens, UniProt P22303); assay: Inhibition of human erythrocytes AChE using acetylthiocholine iodide as substrate preincubated for 5 mins followed by substrate addition measured at 1 min time interval for 10 mins by Ellman's method
[4] = molecular target: Sigma non-opioid intracellular receptor 1 (Homo sapiens, UniProt Q99720); assay: Displacement of [3H]-(+)-pentazocine from sigma-1 receptor in human Jurkat cell membranes after 2 hrs by liquid scintillation counting method
[5] = molecular target: T1, 5-hydroxytryptamine receptor 4; assay: Agonist activity at 5-HT4R (unknown origin) expressed in CHO cells assessed as intracellular cAMP accumulation after 15 mins by radio-immunoassay; assay type: functional, cell-based
Outline: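 Stably transfected CHO cells grown to confluence, serum-starved 4 h, then preincubated 15 min in serum-free medium with 5 mM theophylline, 10 mM pargyline and […] to block endogenous 5-HT1B receptors. 5-HT or test compound added for a further 15 min. Stopped with ice-cold ethanol, 30 min at room temperature, ethanol fraction dried, cAMP quantified by competitive radioimmunoassay.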

Acetylcholinesterase [6] = molecular target: T2, Acetylcholinesterase; assay: Non-competitive inhibition of human erythrocytes AChE up to 1 uM using varying levels of acetylthiocholine iodide substrate preincubated for 5 mins followed by substrate addition measured at 1 min time interval for 10 mins by Lineweaver-Burk plot analysis
[7] = molecular target: T1, 5-hydroxytryptamine receptor 4; assay: Antagonist activity at 5-HT4R (unknown origin) expressed in CHO cells assessed as reduction in intracellular cAMP accumulation after 15 mins by radio-immunoassay; assay type: functional, cell-based
Mus musculus [8] = assay: Cognition enhancing effect in Swiss mouse assessed as protection against dizocilpine-induced spatial memory impairment by measuring spontaneous alternation performance at 0.1 to 1 mg/kg, ip pretreated for 10 mins followed by dizocilpine treatment and measured after 20 mins by Y-maze test; assay type: functional, organism-based
Outline: (§1)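 Male Swiss mice, 6 weeks, 32 g, groups of 12e16. Compounds dissolved in 10% DMSO in saline, diluted in saline; vehicle 2% DMSO in saline. Given IP 10 min before dizocilpine 0.15 mg/kg IP, 20 min before Y-maze session (alternation % and arm entries) or passive-avoidance training (footshock 3 s on entering dark compartment; step-through latency).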

Mus musculus [9] = assay: Cognition enhancing effect in Swiss mouse assessed as protection against dizocilpine-induced long term non-spatial memory impairment by measuring increase in step-through latency at 0.1 mg/kg, ip pretreated for 10 mins followed by dizocilpine treatment and measured after 20 mins by passive avoidance test relative to control; assay type: functional; outline: as §1

T1 sequence (Q13639 whole entry): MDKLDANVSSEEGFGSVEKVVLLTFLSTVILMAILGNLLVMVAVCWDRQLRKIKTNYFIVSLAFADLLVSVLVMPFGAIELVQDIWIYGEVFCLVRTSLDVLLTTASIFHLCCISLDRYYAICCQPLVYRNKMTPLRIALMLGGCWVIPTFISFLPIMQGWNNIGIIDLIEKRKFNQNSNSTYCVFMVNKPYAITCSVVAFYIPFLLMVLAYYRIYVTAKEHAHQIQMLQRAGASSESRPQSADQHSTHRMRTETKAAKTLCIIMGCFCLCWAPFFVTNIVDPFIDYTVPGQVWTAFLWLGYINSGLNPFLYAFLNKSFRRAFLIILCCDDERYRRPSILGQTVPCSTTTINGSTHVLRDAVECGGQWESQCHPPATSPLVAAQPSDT
T2 sequence (P22303 whole entry): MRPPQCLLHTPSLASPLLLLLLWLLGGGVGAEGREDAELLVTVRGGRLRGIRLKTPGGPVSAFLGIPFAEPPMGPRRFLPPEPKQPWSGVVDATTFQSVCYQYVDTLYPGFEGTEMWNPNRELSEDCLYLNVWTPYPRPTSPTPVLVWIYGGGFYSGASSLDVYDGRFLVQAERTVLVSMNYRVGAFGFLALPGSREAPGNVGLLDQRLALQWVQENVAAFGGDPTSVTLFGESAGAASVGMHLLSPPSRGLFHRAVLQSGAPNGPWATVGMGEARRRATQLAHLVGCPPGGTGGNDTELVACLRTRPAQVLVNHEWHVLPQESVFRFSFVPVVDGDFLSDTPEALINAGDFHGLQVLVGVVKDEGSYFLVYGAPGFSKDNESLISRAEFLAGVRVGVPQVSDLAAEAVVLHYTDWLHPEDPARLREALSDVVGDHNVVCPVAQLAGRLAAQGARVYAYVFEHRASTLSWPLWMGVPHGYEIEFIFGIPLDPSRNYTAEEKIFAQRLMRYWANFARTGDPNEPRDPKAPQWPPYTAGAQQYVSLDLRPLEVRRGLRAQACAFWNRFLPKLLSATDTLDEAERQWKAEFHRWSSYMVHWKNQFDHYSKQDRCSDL
Sigma non-opioid intracellular receptor 1, sequence (Q99720 whole entry): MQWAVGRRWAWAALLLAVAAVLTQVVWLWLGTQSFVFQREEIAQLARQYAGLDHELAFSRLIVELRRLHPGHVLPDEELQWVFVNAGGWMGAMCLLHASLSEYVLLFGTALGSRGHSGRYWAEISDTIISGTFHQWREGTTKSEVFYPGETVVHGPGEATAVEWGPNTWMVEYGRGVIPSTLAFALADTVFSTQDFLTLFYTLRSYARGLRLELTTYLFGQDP

Row | SMILES | inhibition [1] | pKi [2] | pIC50 (Acetylcholinesterase [3]) | pKi [4] | other results
1 | O=C(CCC1CCN(CC2CCCC2)CC1)c1ccc2[nH]ccc2c1 | 100% | 7.60 | 7.03 | – | –
2 | CCCCN1CCC(CCC(=O)c2ccc3[nH]ccc3c2)CC1 | 97% | 7.30 | 6.15 | – | –
3 | COc1c(C(=O)CCC2CCN(Cc3ccccc3)CC2)cc(Cl)c2[nH]c([Si](C)(C)C)cc12 | 62% | – | 6.56 | – | –
4 | COc1c(C(=O)CCC2CCN(CC3CCCCC3)CC2)ccc2[nH]ccc12 | 100% | 7.29 | 7.40 | – | –
5 | COc1cc(N)c(Cl)cc1C(=O)CCC1CCN(CC2CCCCC2)CC1 | – | – | – | 7.29 | Activity [5]: Active
6 | COc1cc2c(cc1OC)C(=O)C(CC1CCN(Cc3ccccc3)CC1)C2 (centres undefined) | 10% | – | – | – | –
7 | O=C(CCC1CCN(CC2CCCCC2)CC1)c1ccc2[nH]ccc2c1 | 100% | 7.43 | 7.29 | – | –
8 | COc1c(C(=O)CCC2CCN(CC3CCCCC3)CC2)cc(Cl)c2[nH]ccc12 | 100% | 7.39 | 7.04 | 8.29 | inhibition (Acetylcholinesterase [6]): Active; inhibition [7]: Active
9 | O=C(CCC1CCN(CC2CCCCC2)CC1)c1ccc2c(ccn2Cc2ccccc2)c1 | 42% | – | 6.88 | – | –
10 | COc1c(C(=O)CCC2CCN(Cc3ccccc3)CC2)cc(Cl)c2[nH]ccc12 | 96% | 6.82 | 7.69 | 8.24 | –
11 | O=C(CCC1CCN(Cc2ccccc2)CC1)c1ccc2[nH]ccc2c1 | 90% | 6.77 | 7.88 | 8.48 | –
12 | O=C(CCC1CCN(CC2CCCCC2)CC1)c1cc(Cl)c2[nH]ccc2c1 | 100% | 7.43 | 7.54 | 8.29 | Activity (Mus musculus [8]): inactive; Activity (Mus musculus [9]): 40%
13 | COc1c(C(=O)CCC2CCN(CC3CCCCC3)CC2)cc(Cl)c2c1ccn2Cc1ccccc1 | – | – | 6.58 | – | –
14 | COc1c(C(=O)CCC2CCN(CC3CCCCC3)CC2)cc(Cl)c2c1ccn2S(=O)(=O)c1ccccc1 | 62% | – | 6.25 | – | –
15 | CCCCN1CCC(CCC(=O)c2cc(Cl)c(N)cc2OC)CC1 | 100% | – | – | – | –
16 | COc1c(C(=O)CCC2CCN(CC3CCCCC3)CC2)cc(Cl)c2c1ccn2C | – | – | 7.07 | – | –
